The test system of data set [1] is RAW264.7. The data set is described as follows: Cytotoxicity against mouse RAW264.7 cells assessed as cell viability at 60 uM after 24 hrs by MTT assay in absence of LPS. The data set is classed as cell-based. To be noted: raw264.7, 24 h. The gist of the method: (§1)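 RAW 264.7 seeded at 1 × 10^5 cells/mL, grown overnight, exposed 24 h with or without LPS; MTT (5 mg/mL stock in PBS) added 4 h at 37 °C, formazan dissolved in DMSO, absorbance at 540 nm.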

For data set [2], the system named is RAW264.7. The data set is described as follows: Cytotoxicity against mouse RAW264.7 cells assessed as cell viability at 60 uM after 24 hrs by MTT assay in presence of LPS. It counts as cell-based. The following applies: raw264.7, 24 h. The gist of the method: as §1
For data set [3], the system named is RAW264.7. The data set is described as follows: Antiinflammatory activity in mouse RAW264.7 cells assessed as inhibition of LPS-induced iNOS mRNA expression at 60 uM after 2 to 12 hrs by qRT-PCR method. It counts as functional, cell-based. The gist of the method:
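RAW 264.7 stimulated with LPS 10 ng/mL with or without 60 μM for 2, 4, 6 and 12 h. Total RNA (1 μg) reverse-transcribed with MuLV RT and random primer; SYBR green real-time qPCR with gene-specific primers, triplicate Ct normalized to β-actin. Mean ± SD, three independent experiments.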

The subject of data set [4] is RAW264.7. The data set is described as follows: Antiinflammatory activity in mouse RAW264.7 cells assessed as inhibition of LPS-induced iNOS promoter activity at 60 uM preincubated for 1 hr followed by LPS challenge for 6 to 12 hrs by reporter gene assay. The data set is classed as functional, cell-based. The gist of the method:
(§2)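 RAW 264.7 transiently cotransfected with promoter-luciferase construct (pGL3-iNOS, pGL3-COX-2 or pTNF-α-luc) plus phRL-TK internal control; 6 h after transfection pretreated 1 h with 60 μM, then LPS 10 ng/mL for 6 or 12 h. Cells washed in cold PBS, lysed, luciferase read. Mean ± SD, three independent experiments.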

In data set [5] the test system is RAW264.7. The data set is described as follows: Antiinflammatory activity in mouse RAW264.7 cells assessed as inhibition of LPS-induced COX-2 promoter activity at 60 uM preincubated for 1 hr followed by LPS challenge for 6 to 12 hrs by reporter gene assay. The data set is classed as functional, cell-based. The gist of the method: as §2
Data set [6] deals with T1, Signal transducer and activator of transcription 1 (Mus musculus) (UniProt P42225).
T1 sequence (whole entry): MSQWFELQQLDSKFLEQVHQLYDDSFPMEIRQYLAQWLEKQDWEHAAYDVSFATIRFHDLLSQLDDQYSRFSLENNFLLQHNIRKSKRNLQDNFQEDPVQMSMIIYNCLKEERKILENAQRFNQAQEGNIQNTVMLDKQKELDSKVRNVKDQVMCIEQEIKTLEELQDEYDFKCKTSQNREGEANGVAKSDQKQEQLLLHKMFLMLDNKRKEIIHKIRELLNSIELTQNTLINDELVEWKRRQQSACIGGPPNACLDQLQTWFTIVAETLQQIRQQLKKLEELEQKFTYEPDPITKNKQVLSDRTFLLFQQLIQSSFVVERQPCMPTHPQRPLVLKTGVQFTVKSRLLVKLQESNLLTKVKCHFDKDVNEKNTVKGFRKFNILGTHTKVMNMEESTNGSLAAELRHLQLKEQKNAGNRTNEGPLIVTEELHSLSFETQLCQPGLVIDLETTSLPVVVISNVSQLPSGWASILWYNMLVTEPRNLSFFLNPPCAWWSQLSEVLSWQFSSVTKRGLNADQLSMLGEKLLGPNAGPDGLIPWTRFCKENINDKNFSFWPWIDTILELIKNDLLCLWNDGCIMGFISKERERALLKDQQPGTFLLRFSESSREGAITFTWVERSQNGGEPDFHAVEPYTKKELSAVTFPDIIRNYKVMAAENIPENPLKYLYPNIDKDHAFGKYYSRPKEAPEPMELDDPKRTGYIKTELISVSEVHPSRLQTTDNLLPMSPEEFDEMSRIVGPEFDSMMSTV
Nature of the data set: Inhibition of LPS-induced STAT1 phosphorylation at Y701 in mouse RAW264.7 cells at 15 to 60 uM preincubated for 1 hr followed by LPS challenge for 120 mins by Western blot analysis. The data set is classed as cell-based. The gist of the method:
(§3)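 RAW 264.7 pretreated 1 h at 15, 30 or 60 μM, then LPS 10 ng/mL: 120 min for p-STAT1 Y701, 15 min for p-STAT1 S727, 120 min for p-STAT3 Y705. Western blot with phospho-specific and total STAT1/STAT3 antibodies, β-actin control; three independent experiments.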

The target in data set [7] is T1, Signal transducer and activator of transcription 1 (Mus musculus). Nature of the data set: Inhibition of LPS-induced STAT1 phosphorylation at S727 in mouse RAW264.7 cells at 15 to 60 uM preincubated for 1 hr followed by LPS challenge for 15 mins by Western blot analysis. It counts as cell-based. The gist of the method:
as §3

Data set [8] has as its target Signal transducer and activator of transcription 3 (Mus musculus) (UniProt P42227). The data set is described as follows: Inhibition of LPS-induced STAT3 phosphorylation at Y705 in mouse RAW264.7 cells at 15 to 60 uM preincubated for 1 hr followed by LPS challenge for 120 mins by Western blot analysis. It counts as cell-based. The gist of the method: as §3
For data set [9], the target named is Mitogen-activated protein kinase 1 and 3 (ERK2 and ERK1) (Mus musculus) (UniProt P63085+Q63844). Nature of the data set: Inhibition of LPS-induced ERK1/2 phosphorylation in mouse RAW264.7 cells at 15 to 60 uM preincubated for 1 hr followed by LPS challenge for 30 mins by Western blot analysis. It counts as cell-based. The gist of the method: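 RAW 264.7 pretreated 1 h at 15, 30 or 60 μM, then LPS 10 ng/mL for 30 min. Lysates Western-blotted for p-p38, p38, p-JNK, JNK, p-ERK, ERK with β-actin control; ECL, densitometry. Three independent experiments.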
Sequence of Mitogen-activated protein kinase 1 and 3 (ERK2 and ERK1) (Mus musculus) (P63085 whole entry, looked up): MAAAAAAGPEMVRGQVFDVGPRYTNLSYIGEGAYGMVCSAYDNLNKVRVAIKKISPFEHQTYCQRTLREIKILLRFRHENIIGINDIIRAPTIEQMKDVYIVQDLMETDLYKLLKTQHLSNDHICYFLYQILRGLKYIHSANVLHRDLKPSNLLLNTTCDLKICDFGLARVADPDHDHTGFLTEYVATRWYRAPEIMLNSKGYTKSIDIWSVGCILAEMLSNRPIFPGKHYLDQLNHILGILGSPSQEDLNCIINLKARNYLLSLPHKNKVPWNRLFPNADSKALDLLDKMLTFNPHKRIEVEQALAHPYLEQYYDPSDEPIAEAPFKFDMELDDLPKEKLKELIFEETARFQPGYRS
Sequence of Mitogen-activated protein kinase 1 and 3 (ERK2 and ERK1) (Mus musculus) (Q63844 whole entry, looked up): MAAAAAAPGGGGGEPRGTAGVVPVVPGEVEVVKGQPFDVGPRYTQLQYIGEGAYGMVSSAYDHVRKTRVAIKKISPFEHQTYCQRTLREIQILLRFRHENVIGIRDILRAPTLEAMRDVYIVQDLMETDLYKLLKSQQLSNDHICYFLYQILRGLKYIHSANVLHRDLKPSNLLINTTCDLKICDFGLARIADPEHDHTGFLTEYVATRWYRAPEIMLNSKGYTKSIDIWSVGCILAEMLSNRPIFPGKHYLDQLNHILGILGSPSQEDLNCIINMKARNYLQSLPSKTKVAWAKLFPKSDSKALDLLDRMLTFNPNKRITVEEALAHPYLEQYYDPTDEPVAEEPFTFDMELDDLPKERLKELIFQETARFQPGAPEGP

Data set [10] has as its system Mus musculus. Nature of the data set: In vivo inhibition of LPS-induced STAT1 phosphorylation at S727 in C57BL/6 mouse liver at 10 mg/kg, ip pretreated for 1 hr followed by LPS challenge for 6 hrs by Western blot analysis. The data set is classed as functional, organism-based. The gist of the method: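 Male C57BL/6 mice given 10 mg/kg i.p. or vehicle 1 h before LPS (Salmonella enterica, 25 mg/kg i.p.); liver collected 6 h after LPS, frozen at −80 °C. Liver mRNA by SYBR qRT-PCR normalized to β-actin; protein by Western blot for p-STAT1 (Y701, S727). Eight mice per group; mean ± SD.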

Data set [11] has as its system Mus musculus. The data set is described as follows: Protection against LPS-induced mortality in C57BL/6 mouse assessed as lethality level at 5 to 10 mg/kg, ip pretreated for 1 hr followed by LPS challenge measured every 12 hrs for 96 hrs post challenge. It counts as functional. The gist of the method: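 Male C57BL/6 mice (6 weeks) given compound i.p. (5 or 10 mg/kg) or vehicle 1 h before i.p. LPS (Salmonella enterica, 25 mg/kg). Water only for 12 h beforehand. Survival checked every 12 h for 96 h; n = 5 per group.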

For the next data set, the system named is Rattus norvegicus. Nature of the data set: Antiinflammatory activity in Sprague-Dawley rat assessed as reduction in carrageenan induced paw edema at 5 mg/kg, ip administered 1 hr before carrageenan challenge measured at 3 hrs post challenge relative to control. It counts as functional. The gist of the method: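 SD rats given compound i.p. (5, 10 or 15 mg/kg) 1 h before subplantar injection of 1% carrageenan in saline (0.1 mL) into the right hind paw. Paw volume measured by plethysmometer at 1, 3 and 5 h. Edema compared with the carrageenan-only group; seven rats per group.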

Activity calls are given as the source filed them. The rule behind the calls is not given here.

Sequence of Signal transducer and activator of transcription 3 (Mus musculus) (P42227 whole entry): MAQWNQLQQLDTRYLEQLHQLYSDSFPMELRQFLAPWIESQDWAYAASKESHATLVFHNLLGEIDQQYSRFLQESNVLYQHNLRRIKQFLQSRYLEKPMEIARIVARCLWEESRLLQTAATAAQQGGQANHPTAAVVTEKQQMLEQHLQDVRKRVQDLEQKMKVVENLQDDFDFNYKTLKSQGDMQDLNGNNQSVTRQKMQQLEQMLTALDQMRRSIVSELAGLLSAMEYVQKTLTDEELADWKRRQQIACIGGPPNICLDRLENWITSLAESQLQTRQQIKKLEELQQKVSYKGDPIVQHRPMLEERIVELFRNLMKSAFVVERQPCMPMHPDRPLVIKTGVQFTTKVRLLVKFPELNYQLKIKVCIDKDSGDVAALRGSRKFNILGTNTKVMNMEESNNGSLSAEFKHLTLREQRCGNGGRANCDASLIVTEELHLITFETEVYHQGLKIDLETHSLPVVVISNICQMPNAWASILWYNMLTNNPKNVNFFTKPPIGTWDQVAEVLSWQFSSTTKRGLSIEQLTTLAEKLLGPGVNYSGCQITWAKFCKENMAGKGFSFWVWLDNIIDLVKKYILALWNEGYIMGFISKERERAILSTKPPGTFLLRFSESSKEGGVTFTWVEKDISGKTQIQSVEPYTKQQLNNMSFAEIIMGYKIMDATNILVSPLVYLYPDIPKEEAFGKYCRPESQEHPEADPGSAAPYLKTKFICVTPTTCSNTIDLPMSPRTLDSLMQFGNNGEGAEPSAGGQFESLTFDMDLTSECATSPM

`Cc1cc(=O)c2c(O)c([C@@H]3O[C@H](CO)[C@@H](O)[C@H](O)[C@H]3O)c(O)cc2o1` [BIFLORIN]: the Activity entry in the data set on RAW264.7 [1] and with RAW264.7 [2] was “Non-Toxic” throughout. Also, the inhibition entry (with RAW264.7 [3]; in the data set with RAW264.7 [4]; in the data set with RAW264.7 [5]; in data set [6]; in [7]; in data set [8]) was “Active” throughout. Further, the inhibition entry with Mus musculus [10] was “Active”. For the same compound, the inhibition entry in data set [9] is “inactive”. Also, the mortality in the data set on Mus musculus [11] was 40 - 60%. Moreover, the inhibition in vivo at 5 mg/kg with Rattus norvegicus turned out to be 26%.

Values taken from ChEMBL document CHEMBL4477178, “Biflorin, Isolated from the Flower Buds of Syzygium aromaticum L., Suppresses LPS-Induced Inflammatory Mediators via STAT1 Inactivation in Macrophages and Protects Mice from Endotoxin Shock” (J Nat Prod, 2016).
